Compounds with a hit are over-represented: about 2.9% of the library has one in this group of screens.
ABHD4 inh: ABHD4 inhibitors, primary screen, biochemical, fluorescence polarization, mouse; purified mABHD4, FP-Rh probe fluorescence polarization; inhibition, % at 8.92 µM; hit rate 0.54% among 370,000; AID 720543, 2013;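 active means inhibition exceeding the mean over every tested compound plus 3 SD, cut at about 30% in these data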;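 further: 0% = plate median of compound wells and 100% = S159A mutant with DMSO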
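Assay system: wild-type mouse ABHD4 protein; compound: single nominal dose of 8.92 µM, 0.89% DMSO final; schedule: 45 min + 60 min at 25 °C; measured by: FP readout, ex 525 nm / em 598 nm; evaluation: % inhibition of FP-Rh probe binding versus controls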
TCR CD3 inh: inhibitors of human TCR-CD3 interaction, primary screen, biochemical, fluorescence, TAMRA-labeled TCR probe; inhibition, % at 9.4 µM; hit rate 0.37% among 360,000; AID 651800, 2012; in the data active means inhibition above about 19%;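 further: recombinant mutant TCR 2C K166C tagged with TAMRA read by polarization; 0% = receptor in buffer alone and 100% = receptor with positive control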
PAD4 inh: human PAD4 inhibitors, primary screen, biochemical, fluorescence polarization, 1536-well format; Protein-arginine deiminase type-4 (Homo sapiens), Q9UM07; recombinant PAD4, RCA probe fluorescence polarization; inhibition, % at 6.36 µM; hit rate 0.41% among 330,000; AID 485272, 2010;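 active means percent inhibition above a cutoff equal to the mean of all tested compounds plus 3 SD, cut at about 15% in these data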;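 further: 0% = PAD4 with RCA probe and DMSO and 100% = probe without PAD4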
HTRA1 inhibitor: HTRA1 serine protease inhibitors, primary screen, biochemical, fluorescence polarization, HTS; inhibition, % at 5.96 µM; recombinant HTRA1, FP-rhodamine activity-based probe; hit rate 0.5% among 340,000; in the data active means inhibition above about 36%;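 further: 0% = enzyme with DMSO and 100% = wells lacking enzyme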
SIAE inh: human SIAE inhibitors, primary screen, biochemical, fluorescence polarization, FP-Rh probe, 1536-well HTS. AID 1053197, 2014. Sialate O-acetylesterase (Homo sapiens), Q9HAT2. hit rate 0.69% among 370,000. inhibition, % at 9.66 µM. SIAE FP-Rh probe binding;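 active means inhibition above a cutoff: mean of compounds within the control limits plus 3 SD of those, cut at about 17% in these data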;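 further: 0% = plate median of compound wells and 100% = probe without SIAE protein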
PRMT1 FP inh: PRMT1 methyltransferase inhibitors, primary screen, biochemical, fluorescence polarization. Protein arginine N-methyltransferase 1 (Homo sapiens), Q99873. recombinant PRMT1, activity-based probe fluorescence polarization. inhibition, % at 2.79 µM. hit rate 1.3% among 370,000;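 active means inhibition above about 21% made by adding two undisclosed values, limit read from the data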
Target sequence (Q99873 whole entry, looked up): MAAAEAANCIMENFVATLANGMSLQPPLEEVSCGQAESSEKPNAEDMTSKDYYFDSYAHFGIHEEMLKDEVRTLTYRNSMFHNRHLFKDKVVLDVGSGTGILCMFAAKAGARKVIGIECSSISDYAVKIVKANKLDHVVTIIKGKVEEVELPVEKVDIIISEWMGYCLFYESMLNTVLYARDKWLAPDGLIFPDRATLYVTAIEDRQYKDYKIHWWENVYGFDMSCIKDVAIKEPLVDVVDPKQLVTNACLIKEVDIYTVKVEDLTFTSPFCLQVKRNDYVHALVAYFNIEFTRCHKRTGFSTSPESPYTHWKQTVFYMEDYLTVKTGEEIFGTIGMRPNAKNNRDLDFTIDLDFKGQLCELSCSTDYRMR
PAD4 confirm: human PAD4 inhibitors, confirmation, biochemical, fluorescence polarization; shares compounds with PAD4 inh; recombinant PAD4, RCA probe fluorescence polarization; inhibition, % at 6.36 µM; hit rate 28% among 1,200;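 active means mean inhibition across replicates above the hit cutoff set by the earlier primary screen, cut at about 15% in these data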;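 further: inhibitors block active-site labeling by the probe so polarization falls; 0% = PAD4 with probe and DMSO and 100% = probe without PAD4 enzyme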
* = called active by the depositor.

Screening CC(=O)c1ccc(NCCCN2CCC(C(O)(c3ccccc3)c3ccccc3)CC2)cc1 returned ABHD4 inh -3.8, SIAE inh 7.0 and PRMT1 FP inh -1.7.
N#Cc1ccc(OC[C@@H](O)CN2CCC(C(O)(c3ccccc3)c3ccccc3)CC2)cc1F was read as ABHD4 inh 3.6, SIAE inh -3.6 and PRMT1 FP inh -0.7.
CN(C)c1ccc(NC(=S)c2ccc3ccccc3n2)cc1 was read as ABHD4 inh 8.9, TCR CD3 inh 1.4, PAD4 inh 38.5*, HTRA1 inhibitor 12.2, SIAE inh 7.3, PRMT1 FP inh 8.9 and PAD4 confirm 6.3.
For CCOC(=O)c1c(C)[nH]c(C2=NNC(=NC3CC3)SC2)c1C the results were PAD4 inh 16.6*, HTRA1 inhibitor 3.6 and PAD4 confirm 11.8.
`C=CCN1[C@@H](CC(C)C)COc2cccc(F)c2S1(=O)=O` gave ABHD4 inh -0.5, SIAE inh 5.5 and PRMT1 FP inh 3.5.
`Cc1ccc(NC(=O)NNC(=O)CSC2CCc3ccccc32)c(C)c1` (stereo not given) gave ABHD4 inh 9.3, TCR CD3 inh -6.3, SIAE inh 0.2 and PRMT1 FP inh 3.8.
For Cc1c(NC(=O)CSc2nccn2C)c(=O)n(-c2ccccc2)n1C the results were ABHD4 inh 4.3, TCR CD3 inh -4.4, PAD4 inh active, HTRA1 inhibitor 0.5, SIAE inh 5.8, PRMT1 FP inh -3.7 and PAD4 confirm -5.9.
Screening CCCC[C@H]1C2CC(OC(=O)Nc3cccc(Cl)c3)C(C2)[C@H]2CCCCN21 (stereo not given in full) returned ABHD4 inh 1.6, SIAE inh -4.5 and PRMT1 FP inh -0.8.
`O=C(NC1(O)C(=O)c2ccccc2C1=O)c1ccc(C(F)(F)F)cc1` gave ABHD4 inh -0.8, TCR CD3 inh -5.3, PAD4 inh 39.9*, SIAE inh 2.8, PRMT1 FP inh 1.6 and PAD4 confirm 39.9*.
For CC(C)(C)OC(=O)NCC1CCN(S(=O)(=O)Cc2ccccc2)CC1 the results were ABHD4 inh -3.1, TCR CD3 inh -3.9, PAD4 inh 3.4, HTRA1 inhibitor 0.5, SIAE inh 0.0 and PRMT1 FP inh 7.8.
Fc1ccccc1-c1cc2ccccc2cn1 was read as ABHD4 inh 1.0, TCR CD3 inh -6.2, PAD4 inh 15.4*, HTRA1 inhibitor -5.1, SIAE inh -2.1, PRMT1 FP inh -0.1 and PAD4 confirm 12.3.
`COc1ccc(-c2c/c(=N\c3nc(-c4ccccc4)c(C)s3)c3ccccc3o2)cc1O` gave ABHD4 inh -1.6, TCR CD3 inh 4.7, PAD4 inh 33.3*, HTRA1 inhibitor -3.8, SIAE inh 4.9, PRMT1 FP inh -3.3 and PAD4 confirm 17.3*.
Screening CCCC(=O)N(Cc1cc(=O)[nH]c2ccccc12)c1ccc(C)cc1 returned ABHD4 inh -2.1, TCR CD3 inh 4.5, PAD4 inh 22.8*, HTRA1 inhibitor -14.4, SIAE inh -0.6, PRMT1 FP inh 6.8 and PAD4 confirm 26.8*.
Screening CC(C)(C)c1ccc(C(=O)NCCOc2ccccc2)cc1 returned ABHD4 inh -4.8, TCR CD3 inh 3.8, PAD4 inh 18.3*, HTRA1 inhibitor -5.8, SIAE inh -1.9, PRMT1 FP inh -1.5 and PAD4 confirm 2.6.
For N#C/C(=C\c1cc(Cl)c(OCc2ccc(Cl)cc2)c(Cl)c1)C(N)=O the results were PAD4 inh 1.7.
`COc1ccccc1NC1=C(N2CCCCC2)C(=O)c2ccccc2C1=O` gave PAD4 inh 37.5*, HTRA1 inhibitor 8.2 and PAD4 confirm 1.6.
Screening Cc1[nH][nH]c(=O)c1C(c1c(C)[nH][nH]c1=O)c1cn(Cc2ccc(Cl)c(Cl)c2)c2ccccc12 returned ABHD4 inh 11.6, TCR CD3 inh -3.0, PAD4 inh 33.5*, HTRA1 inhibitor 0.3, SIAE inh 8.1, PRMT1 FP inh 5.9 and PAD4 confirm -5.8.
Screening COC(=O)C[C@@H]1CC[C@H]2[C@@H](COc3ccc(NS(=O)(=O)c4ccccc4F)cc3C(=O)N2C)O1 returned ABHD4 inh -2.8, SIAE inh 1.9 and PRMT1 FP inh -2.0.
Screening O=S(=O)(c1ccc(Br)cc1Cl)N1CCN(CCO)CC1 returned ABHD4 inh 0.9, TCR CD3 inh 1.9, PAD4 inh -1.1, HTRA1 inhibitor 1.1, SIAE inh 5.0 and PRMT1 FP inh -2.4.
`COC1=C(N)C(=O)c2nc(C)ccc2C1=O` gave ABHD4 inh 8.5, TCR CD3 inh -1.1, HTRA1 inhibitor 10.4, SIAE inh -3.5 and PRMT1 FP inh 5.0.
O=S1(=O)c2c(cccc2N2CC[C@@H](O)C2)O[C@H]2CCN1C2 was read as ABHD4 inh 3.1, SIAE inh 5.1 and PRMT1 FP inh -0.3.
COc1ccc(S[C@]2(C(=O)N3CCCC3)CC(=O)N(C(=O)Nc3ccc(C)c(Cl)c3)[C@@H]2c2ccc(OC)cc2)cc1 was read as ABHD4 inh -3.3, SIAE inh -1.8 and PRMT1 FP inh 2.6.
COc1ccc(C(=O)OCCN(C)C2CN(Cc3cn(Cc4cccc(F)c4)nn3)S(=O)(=O)C2)cc1OC (stereo not given) was read as ABHD4 inh 1.4, SIAE inh 4.7 and PRMT1 FP inh 3.0.
`COc1ccc(-n2nnnc2SCC(N)=O)cc1` gave ABHD4 inh 1.5, TCR CD3 inh -2.2, PAD4 inh -1.1, HTRA1 inhibitor 9.2, SIAE inh 0.2 and PRMT1 FP inh -1.6.
For COc1cccc(CNC(=O)[C@H]2CCCN2C(=O)[C@H]2CCCN2C(=O)c2ccccc2)c1 the results were ABHD4 inh 2.9, TCR CD3 inh -1.4, SIAE inh 0.3 and PRMT1 FP inh 2.6.
Cc1ccc(C)c(-n2nnnc2Sc2nnnn2-c2ccccc2)c1 was read as ABHD4 inh -1.8, TCR CD3 inh 2.1, PAD4 inh 18.2*, HTRA1 inhibitor -5.9, SIAE inh 0.6, PRMT1 FP inh 0.3 and PAD4 confirm 25.5*.

Screening data as filed in PubChem.
